Results from ChEMBL document CHEMBL1811853, “Design and evaluation of 3-aminopyrazolopyridinone kinase inhibitors inspired by the natural product indirubin” (Bioorg Med Chem, 2011).

How the values were obtained:
[1] = molecular target: T1, Protein kinase C zeta type (Homo sapiens) (UniProt Q05513); experiment: Inhibition of PKCz at 30 uM by microfluidic mobility shift assay
T1 sequence (whole entry): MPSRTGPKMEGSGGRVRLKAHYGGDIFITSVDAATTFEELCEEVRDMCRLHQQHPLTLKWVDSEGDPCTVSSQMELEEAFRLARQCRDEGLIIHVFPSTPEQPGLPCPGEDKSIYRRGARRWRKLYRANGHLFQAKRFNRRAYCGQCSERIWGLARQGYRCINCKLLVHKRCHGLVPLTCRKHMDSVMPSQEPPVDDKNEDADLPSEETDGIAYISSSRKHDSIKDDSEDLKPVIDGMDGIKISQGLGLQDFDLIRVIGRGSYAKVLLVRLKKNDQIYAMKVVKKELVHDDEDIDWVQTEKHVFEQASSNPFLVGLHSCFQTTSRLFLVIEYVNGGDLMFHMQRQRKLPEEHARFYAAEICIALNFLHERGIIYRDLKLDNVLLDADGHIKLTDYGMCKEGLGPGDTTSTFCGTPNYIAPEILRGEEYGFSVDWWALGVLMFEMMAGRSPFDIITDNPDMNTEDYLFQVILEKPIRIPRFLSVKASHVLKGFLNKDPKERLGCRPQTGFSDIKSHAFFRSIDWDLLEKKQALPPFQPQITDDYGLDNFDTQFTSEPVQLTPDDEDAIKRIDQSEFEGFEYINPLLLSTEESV
How it was run: (§1)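 Single-concentration screen, singlicate, 30 uM final (diluted from 1 mM DMSO solutions), fluorescently tagged peptide substrate appropriate to each kinase, ATP at apparent Km for each protein. Phosphorylated and unphosphorylated peptides separated electrophoretically; conversion is the phosphorylated peak area over the sum of both peaks. No-inhibitor and no-ATP controls; H89 reference on each plate.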

[2] = molecular target: Ribosomal protein S6 kinase alpha-1 (Homo sapiens) (UniProt Q15418); experiment: Inhibition of RSK1 at 30 uM by microfluidic mobility shift assay; how it was run: as §1
Ribosomal protein S6 kinase alpha-1 (Homo sapiens), sequence (Q15418 whole entry): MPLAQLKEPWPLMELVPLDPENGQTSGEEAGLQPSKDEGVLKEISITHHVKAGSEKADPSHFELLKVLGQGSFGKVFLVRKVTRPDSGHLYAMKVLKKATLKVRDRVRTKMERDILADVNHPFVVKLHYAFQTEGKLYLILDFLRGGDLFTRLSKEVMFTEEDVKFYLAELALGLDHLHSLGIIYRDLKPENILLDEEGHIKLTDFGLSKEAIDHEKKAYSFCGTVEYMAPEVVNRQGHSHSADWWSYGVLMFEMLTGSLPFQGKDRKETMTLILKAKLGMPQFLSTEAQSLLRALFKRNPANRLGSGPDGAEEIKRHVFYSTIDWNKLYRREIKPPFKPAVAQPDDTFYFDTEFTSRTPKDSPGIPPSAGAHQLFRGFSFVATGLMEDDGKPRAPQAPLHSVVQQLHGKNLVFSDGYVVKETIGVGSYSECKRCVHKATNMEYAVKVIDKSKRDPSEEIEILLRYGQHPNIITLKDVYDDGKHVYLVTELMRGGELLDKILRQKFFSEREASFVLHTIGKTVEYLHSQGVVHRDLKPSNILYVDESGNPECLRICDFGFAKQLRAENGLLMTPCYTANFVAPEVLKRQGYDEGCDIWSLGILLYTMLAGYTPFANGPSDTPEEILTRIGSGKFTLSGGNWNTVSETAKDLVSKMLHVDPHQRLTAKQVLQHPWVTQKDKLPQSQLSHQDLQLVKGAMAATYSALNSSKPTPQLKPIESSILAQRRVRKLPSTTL

[3] = molecular target: RAC-beta serine/threonine-protein kinase (Homo sapiens) (UniProt P31751); experiment: Inhibition of AKT2 at 30 uM by microfluidic mobility shift assay; how it was run: as §1
RAC-beta serine/threonine-protein kinase (Homo sapiens), sequence (P31751 whole entry): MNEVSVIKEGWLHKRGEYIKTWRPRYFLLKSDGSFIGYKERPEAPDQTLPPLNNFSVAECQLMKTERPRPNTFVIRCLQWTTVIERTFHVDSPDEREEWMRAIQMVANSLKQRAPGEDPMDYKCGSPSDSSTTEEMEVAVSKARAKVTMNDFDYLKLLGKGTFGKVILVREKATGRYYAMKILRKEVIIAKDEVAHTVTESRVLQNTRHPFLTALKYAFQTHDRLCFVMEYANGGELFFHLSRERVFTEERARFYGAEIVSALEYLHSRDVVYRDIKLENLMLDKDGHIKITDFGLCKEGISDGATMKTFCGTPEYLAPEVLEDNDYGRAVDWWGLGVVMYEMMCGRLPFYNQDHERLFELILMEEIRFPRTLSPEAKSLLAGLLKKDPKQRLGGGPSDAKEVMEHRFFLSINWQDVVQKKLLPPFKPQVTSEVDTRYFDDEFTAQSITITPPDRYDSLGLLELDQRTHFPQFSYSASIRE

[4] = molecular target: MAP kinase-activated protein kinase 2 (Homo sapiens, UniProt P49137); experiment: Inhibition of MAPKAPK2 at 30 uM by microfluidic mobility shift assay; how it was run: as §1
MAP kinase-activated protein kinase 2, sequence (P49137 whole entry, looked up): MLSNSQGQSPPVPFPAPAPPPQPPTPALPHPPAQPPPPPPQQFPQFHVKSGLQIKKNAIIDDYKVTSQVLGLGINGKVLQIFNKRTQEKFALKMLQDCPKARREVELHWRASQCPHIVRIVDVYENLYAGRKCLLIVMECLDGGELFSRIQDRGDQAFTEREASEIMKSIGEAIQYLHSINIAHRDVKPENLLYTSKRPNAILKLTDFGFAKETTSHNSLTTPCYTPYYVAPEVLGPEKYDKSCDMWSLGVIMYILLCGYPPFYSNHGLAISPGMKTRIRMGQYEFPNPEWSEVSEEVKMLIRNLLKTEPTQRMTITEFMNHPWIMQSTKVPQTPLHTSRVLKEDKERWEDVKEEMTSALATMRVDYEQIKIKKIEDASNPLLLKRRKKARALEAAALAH

[5] = molecular target: T2, Serine/threonine-protein kinase Chk1 (Homo sapiens) (UniProt O14757); experiment: Inhibition of CHK1 at 30 uM by microfluidic mobility shift assay; how it was run: as §1
T2 sequence (whole entry): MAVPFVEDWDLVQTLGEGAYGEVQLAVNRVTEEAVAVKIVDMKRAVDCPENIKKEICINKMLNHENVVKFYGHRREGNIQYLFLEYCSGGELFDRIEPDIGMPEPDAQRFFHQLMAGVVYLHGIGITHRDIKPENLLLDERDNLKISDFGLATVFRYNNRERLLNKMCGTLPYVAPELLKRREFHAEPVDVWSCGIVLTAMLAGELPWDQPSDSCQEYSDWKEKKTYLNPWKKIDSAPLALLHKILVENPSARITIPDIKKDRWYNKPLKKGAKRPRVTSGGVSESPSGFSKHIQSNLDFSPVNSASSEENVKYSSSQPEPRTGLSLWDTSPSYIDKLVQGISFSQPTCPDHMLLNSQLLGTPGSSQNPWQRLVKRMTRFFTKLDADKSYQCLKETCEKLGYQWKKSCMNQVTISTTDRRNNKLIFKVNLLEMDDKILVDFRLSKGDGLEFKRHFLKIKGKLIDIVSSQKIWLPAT

[6] = molecular target: Tyrosine-protein kinase Fyn (Homo sapiens, UniProt P06241); experiment: Inhibition of FYN at 30 uM by microfluidic mobility shift assay; how it was run: as §1
Tyrosine-protein kinase Fyn, sequence (P06241 2-537 limits assumed): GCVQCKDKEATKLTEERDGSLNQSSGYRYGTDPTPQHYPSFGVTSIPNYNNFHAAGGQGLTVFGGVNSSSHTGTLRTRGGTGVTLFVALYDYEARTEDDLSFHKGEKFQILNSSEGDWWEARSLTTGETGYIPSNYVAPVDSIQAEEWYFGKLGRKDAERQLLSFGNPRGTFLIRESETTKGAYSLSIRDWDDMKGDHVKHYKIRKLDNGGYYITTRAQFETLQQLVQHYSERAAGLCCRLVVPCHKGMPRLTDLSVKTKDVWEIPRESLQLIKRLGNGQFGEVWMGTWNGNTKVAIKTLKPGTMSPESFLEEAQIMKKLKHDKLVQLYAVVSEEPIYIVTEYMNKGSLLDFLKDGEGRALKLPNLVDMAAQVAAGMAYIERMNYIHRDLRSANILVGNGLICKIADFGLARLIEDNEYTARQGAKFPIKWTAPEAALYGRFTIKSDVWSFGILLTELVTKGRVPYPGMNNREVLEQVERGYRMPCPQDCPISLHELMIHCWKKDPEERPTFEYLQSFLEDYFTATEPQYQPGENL

[7] = molecular target: Mitogen-activated protein kinase 14 (Homo sapiens, UniProt Q16539); experiment: Inhibition of p38alpha at 30 uM by microfluidic mobility shift assay; how it was run: as §1
Mitogen-activated protein kinase 14, sequence (Q16539 whole entry): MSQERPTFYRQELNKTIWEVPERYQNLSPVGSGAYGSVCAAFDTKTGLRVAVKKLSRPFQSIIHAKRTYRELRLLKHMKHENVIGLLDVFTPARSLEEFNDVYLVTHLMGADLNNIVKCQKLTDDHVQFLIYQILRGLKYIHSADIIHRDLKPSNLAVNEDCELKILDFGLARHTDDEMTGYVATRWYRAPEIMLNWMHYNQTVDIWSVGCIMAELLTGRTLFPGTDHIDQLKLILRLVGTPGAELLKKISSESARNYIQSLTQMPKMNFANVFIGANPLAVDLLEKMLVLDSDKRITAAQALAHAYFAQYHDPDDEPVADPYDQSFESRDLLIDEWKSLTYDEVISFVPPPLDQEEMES

[8] = molecular target: Tyrosine-protein kinase ABL1 (Homo sapiens, UniProt P00519); experiment: Inhibition of ABL at 30 uM by microfluidic mobility shift assay; how it was run: as §1
Tyrosine-protein kinase ABL1, sequence (P00519 whole entry): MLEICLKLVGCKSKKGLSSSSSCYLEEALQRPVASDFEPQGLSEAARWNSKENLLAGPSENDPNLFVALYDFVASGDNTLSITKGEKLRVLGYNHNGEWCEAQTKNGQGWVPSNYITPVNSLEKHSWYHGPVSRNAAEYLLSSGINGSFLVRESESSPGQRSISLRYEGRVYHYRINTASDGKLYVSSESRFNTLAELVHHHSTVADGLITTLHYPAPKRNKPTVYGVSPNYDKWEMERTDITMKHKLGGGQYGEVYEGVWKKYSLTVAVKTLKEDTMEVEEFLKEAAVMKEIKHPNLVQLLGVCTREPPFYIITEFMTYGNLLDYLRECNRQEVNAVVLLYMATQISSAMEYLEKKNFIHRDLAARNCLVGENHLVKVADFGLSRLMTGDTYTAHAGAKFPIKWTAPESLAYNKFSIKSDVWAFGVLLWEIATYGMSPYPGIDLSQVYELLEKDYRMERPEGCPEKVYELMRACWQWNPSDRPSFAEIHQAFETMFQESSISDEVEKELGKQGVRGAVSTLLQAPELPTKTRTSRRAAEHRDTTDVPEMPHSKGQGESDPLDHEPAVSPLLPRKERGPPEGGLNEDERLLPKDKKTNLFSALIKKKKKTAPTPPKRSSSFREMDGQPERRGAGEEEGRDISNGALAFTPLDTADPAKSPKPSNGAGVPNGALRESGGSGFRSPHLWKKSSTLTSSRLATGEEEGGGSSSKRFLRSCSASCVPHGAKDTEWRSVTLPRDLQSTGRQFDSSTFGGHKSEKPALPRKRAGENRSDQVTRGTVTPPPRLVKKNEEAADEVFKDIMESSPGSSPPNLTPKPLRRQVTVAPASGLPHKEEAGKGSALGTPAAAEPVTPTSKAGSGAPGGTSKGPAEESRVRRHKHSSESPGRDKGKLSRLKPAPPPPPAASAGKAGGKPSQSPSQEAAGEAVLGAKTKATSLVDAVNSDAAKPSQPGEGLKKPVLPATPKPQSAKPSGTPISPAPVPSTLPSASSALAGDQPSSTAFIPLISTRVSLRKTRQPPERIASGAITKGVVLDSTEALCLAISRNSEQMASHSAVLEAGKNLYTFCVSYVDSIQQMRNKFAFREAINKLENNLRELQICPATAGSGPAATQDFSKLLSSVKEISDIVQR

[9] = molecular target: Mitogen-activated protein kinase 3 (Homo sapiens) (UniProt P27361); experiment: Inhibition of ERK1 at 30 uM by microfluidic mobility shift assay; how it was run: as §1
Mitogen-activated protein kinase 3 (Homo sapiens), sequence (P27361 whole entry): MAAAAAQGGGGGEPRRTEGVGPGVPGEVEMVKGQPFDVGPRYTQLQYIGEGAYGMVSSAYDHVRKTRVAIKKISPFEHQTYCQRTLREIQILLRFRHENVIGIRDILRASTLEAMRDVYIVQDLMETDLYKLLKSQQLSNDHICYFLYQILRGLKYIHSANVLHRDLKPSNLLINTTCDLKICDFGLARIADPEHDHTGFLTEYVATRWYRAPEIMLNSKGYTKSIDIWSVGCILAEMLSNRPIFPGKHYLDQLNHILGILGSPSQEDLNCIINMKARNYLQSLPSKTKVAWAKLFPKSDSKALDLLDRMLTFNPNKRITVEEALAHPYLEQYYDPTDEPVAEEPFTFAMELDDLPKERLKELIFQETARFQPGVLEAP

SMILES | inhibition [1] [%] | inhibition [2] [%] | inhibition [3] [%] | inhibition [4] [%] | inhibition [5] [%] | inhibition [6] [%] | inhibition [7] [%] | inhibition [8] [%] | inhibition [9] [%]
Nc1n[nH]c2c3c([nH]c(=O)c12)CCCC3 | -5 | -9 | -1 | 5 | 17 | 11 | -4 | 0 | 5
COc1cccc(-c2cc3[nH]nc(N)c3c(=O)[nH]2)c1 | -1 | 20 | 2 | 56 | 13 | 42 | 10 | 44 | 20
COc1ccc(-c2cc3nn(-c4ccccc4)c(N)c3c(=O)[nH]2)cc1 | 0 | 4 | 0 | 7 | 5 | 88 | 38 | 89 | 8
Nc1c2c(=O)[nH]c(-c3ccccc3)cc2nn1-c1ccccn1 | -3 | 5 | 0 | 6 | 2 | 41 | 7 | 33 | 2
CN1CCN(c2ccc(-c3cc4[nH]nc(N)c4c(=O)[nH]3)cc2)CC1 | 35 | 26 | 6 | 55 | 54 | 76 | 7 | 86 | 4
COc1ccccc1-c1cc2nn(-c3ccccc3)c(N)c2c(=O)[nH]1 | 4 | 3 | 0 | -1 | 3 | 77 | 68 | 86 | 21
Nc1n[nH]c2cc(-c3ccncc3)[nH]c(=O)c12 | 10 | 22 | 4 | 37 | 21 | 28 | 1 | 28 | 57
Nc1n[nH]c2cc(-c3cccnc3)[nH]c(=O)c12 | 1 | 11 | 8 | 40 | 9 | 24 | 3 | 37 | 19
Nc1n[nH]c2cc(-c3ccc(N4CCOCC4)cc3)[nH]c(=O)c12 | -2 | 16 | 7 | 55 | 29 | 62 | 6 | 61 | 9
CN1CCN(c2ccc(-c3cc4nn(-c5ccccc5)c(N)c4c(=O)[nH]3)cc2)CC1 | 23 | 19 | 10 | 4 | 52 | 99 | 85 | 99 | 0

The next lines start with the values.

inhibition [1] [%] | inhibition [2] [%] | inhibition [3] [%] | inhibition [4] [%] | inhibition [5] [%] | inhibition [6] [%] | inhibition [7] [%] | inhibition [8] [%] | inhibition [9] [%] | SMILES
6 | 22 | 1 | 47 | 27 | 23 | 2 | 21 | 19 | COc1cccc(-c2cc3c(c(N)nn3C)c(=O)[nH]2)c1
27 | -6 | 16 | 1 | 7 | 11 | 0 | -2 | 0 | Cc1cc2c(c(NS(C)(=O)=O)nn2C)c(=O)[nH]1
21 | -2 | 6 | 2 | 0 | 3 | -4 | 3 | 4 | COc1ccc(S(=O)(=O)Nc2nn(C)c3cc(C)[nH]c(=O)c23)c(OC)c1
10 | 18 | 25 | 24 | 11 | 20 | -1 | 23 | 13 | COc1ccc(-c2c(C)[nH]c(=O)c3c(N)nn(C)c23)cc1
19 | -5 | 4 | 2 | 7 | 1 | 0 | -4 | 2 | Cc1cc2c(c(N)nn2C)c(N2CC[C@H](O)C2)n1
20 | -3 | -1 | 2 | 7 | 0 | 2 | -7 | 3 | COCCNc1nc(-c2ccccc2)cc2c1c(N)nn2C
-10 | -4 | -3 | 6 | 7 | -1 | 1 | -8 | 5 | COCCNc1nc(C)cc2c1c(N)nn2C
0 | 9 | 10 | 36 | 34 | 24 | 1 | 27 | 10 | Cn1nc(N)c2c(=O)[nH]c(-c3ccccn3)cc21
5 | 0 | 1 | 8 | 6 | 12 | 6 | 4 | 5 | Cn1nc2c3c(nc(-c4ccccc4)cc31)NCC(=O)N2
7 | 7 | 11 | 59 | 14 | 50 | 0 | 55 | 13 | COc1ccc(-c2cc3[nH]nc(N)c3c(=O)[nH]2)cc1
-1 | 5 | 3 | 6 | 11 | 9 | 85 | 13 | 21 | CC(C)(C)c1cc2nn(-c3ccccc3)c(N)c2c(=O)[nH]1
6 | 16 | -1 | 5 | 16 | 15 | 3 | 20 | 3 | CC(=O)Nc1nn(C)c2cc(-c3ccc(N4CCN(C)CC4)cc3)[nH]c(=O)c12
3 | – | 2 | 18 | 9 | 8 | 2 | 18 | 4 | Cc1nc(N)c2c(=O)[nH]c(C)cc2n1
-3 | 18 | -8 | 51 | 36 | 56 | 5 | 53 | 28 | COc1ccc(-c2cc3c(c(N)nn3C)c(=O)[nH]2)cc1
8 | -4 | 0 | 26 | 15 | 11 | -1 | 19 | 9 | Cc1cc2nc(N)nc(N)c2c(=O)[nH]1
